Assay results from publication PMC5768141 (Journal of natural products, 2017).

What was measured:
[1] = system: OVCAR3 human ovarian cancer cells; assay: Cell viability assay; assay type: cell-based; settings: OVCAR-3, 72 h, read-out: IC50 against OVCAR3
OVCAR8 cells = assay: Cell viability assay; assay type: cell-based; settings: Homo sapiens, OVCAR-8, 72 h, read-out: IC50 against OVCAR8
[2] = system: MOE^LOW murine oviductal epithelial cells; assay: Cell viability assay; assay type: cell-based; settings: Mus musculus, 72 h, read-out: IC50 against MOE^LOW
[3] = system: MOE^HIGH murine oviductal epithelial cells; assay: Cell viability assay; assay type: cell-based; settings: Mus musculus, 72 h, read-out: IC50 against MOE^HIGH
[4] = system: Na^+/K^+-ATPase (adenosine 5′-triphosphatase from porcine cerebral cortex); assay: Na^+/K^+-ATPase activity assay; assay type: biochemical; settings: various concentrations, 15 min at 37 °C
Method in brief: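 The Na+/K+-ATPase from porcine cerebral cortex, in assay buffer, was mixed with DMSO or test compound in DMSO, and ATP was added to start the reaction. After 15 min at 37 °C, ADP-Glo reagent stopped the reaction and depleted ATP over 40 min at room temperature. Detection reagent then converted ADP to ATP over 60 min, and ATP was read by luciferin/luciferase luminescence.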

OVCAR3 cells [5] = assay: Clonogenic assay; assay type: cell-based, human; settings: OVCAR3, 21 days, treated every three days
Method in brief: (§1)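 Cells in RPMI 1640 with 10% FBS were plated at 200 cells per 60 mm dish and grown 21 days. Test compound or solvent control was given every three days. Colonies were fixed with 4% (w/v) paraformaldehyde, stained with 0.04% (w/v) crystal violet for 30 min at room temperature, imaged and counted by image analysis. Three biological replicates.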

OVSAHO cells [6] = assay: Clonogenic assay; assay type: cell-based, human; settings: 21 days, treated every three days
Method in brief: as §1

OVCAR3 cells [7] = assay: Soft agar colony formation assay; assay type: cell-based, human; settings: OVCAR3, 21 days, vs DMSO control
Method in brief: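 OVCAR3 cells, cultured in RPMI 1640 with 10% FBS, were suspended at 1.5 × 10^4 cells in 0.35% w/v top agar over a 0.5% w/v base agar layer. They were grown 21 days with the medium changed every three days. Colonies were imaged by microscopy and counted by image analysis. Three biological replicates.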

OVSAHO cells [8] = assay: Soft agar colony formation assay; assay type: cell-based, human; settings: 21 days, vs DMSO control
Method in brief: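 OVSAHO cells (1.5 × 104) suspended in 0.35% w/v agar over a 0.5% w/v base agar layer, with test compound or solvent control. Grown 21 days with medium changed every three days. Colonies imaged by microscopy and counted by image analysis; three biological replicates.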

OVCAR3 cells [9] = assay: Cell cycle assay; assay type: cell-based, human; settings: OVCAR3, 72 h
OVCAR3 cells [10] = assay: Immunoblot analysis with densitometry; assay type: cell-based, human; settings: for ERK activation (phosphorylated ERK) / p53 expression: OVCAR3, 100 nM; for p53 expression: 72 h; for Bcl-xL expression / Cleaved PARP level / Cleaved caspase 3 level / Mcl-1 expression / p21 protein expression: OVCAR3, western blot densitometry
Method in brief: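 OVCAR3 cells exposed to test compound (100 nM, 72 h). Lysed in RIPA buffer on ice for 15 min, then spun at 14,000 g, 4 °C, 15 min. Protein quantified by BCA; 25 μg per lane run on SDS-PAGE and transferred to PVDF. Blocked in 5% milk/TBST for 1 h at RT, primary antibody overnight at 4 °C, secondary 30 min. Chemiluminescent detection, ImageJ densitometry, n = 3.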

OVSAHO cells [11] = assay: Immunoblot analysis with densitometry; assay type: cell-based, human; settings: for ERK activation (phosphorylated ERK): 100 nM; for p21 protein expression: western blot; for Cleaved PARP expression level: western blot densitometry
OVCA432 cells = assay: Immunoblot analysis; assay type: cell-based, human
[12] = system: OVCAR3 ovarian cancer cells; settings: cited from earlier work
[13] = system: MDA-MB-231 breast cancer cells; settings: cited from earlier work
HT-29 colon cancer cells = settings: cited from earlier work
KB nasopharyngeal cells = settings: cited from earlier work
[14] = system: normal human colon CCD-112CoN cells; settings: cited from earlier work
[15] = system: normal human peripheral blood mononuclear cells; settings: cited from earlier work
hERG channels = settings: cited from earlier work

| Compound | IC50 [2] [µM] | IC50 [3] [µM] | Cell cycle distribution (OVCAR3 cells [9]) | ERK activation (phosphorylated ERK) (OVCAR3 cells [10]) | p53 expression (OVCAR3 cells [10]) | Bcl-xL expression (OVCAR3 cells [10]) | Cleaved PARP level (OVCAR3 cells [10]) | Cleaved caspase 3 level (OVCAR3 cells [10]) | Mcl-1 expression (OVCAR3 cells [10]) | p21 protein expression (OVCAR3 cells [10]) | ERK activation (phosphorylated ERK) (OVSAHO cells [11]) | p21 protein expression (OVSAHO cells [11]) | Cleaved PARP expression level (OVSAHO cells [11]) | p53 expression (OVCA432 cells) | further results |
| --- | --- | --- | --- | --- | --- | --- | --- | --- | --- | --- | --- | --- | --- | --- | --- |
| CO[C@H]1[C@H](O[C@H]2CC[C@]3(C=O)[C@H]4CC[C@]5(C)[C@@H](C6=CC(=O)OC6)CC[C@]5(O)[C@@H]4CC[C@]3(O)C2)O[C@H](C)[C@H](O)[C@@H]1OC [(+)-strebloside, (+)-Strebloside] | > 50 | > 50 | induced an accumulation of cells in the G2/M phase | induced activation of ERK | disappearance of p53 | decrease in Bcl-xL after treatment was not statistically significant | significantly higher levels of cleaved PARP | significant increase in cleaved caspase 3 | expressed less Mcl-1 than control cells | expressed more p21 protein than the control | induced activation of ERK | significant increase in p21 expression | higher than the levels in control cells | decreased expression of p53 | IC50 [1]: 0.134 µM; IC50 (OVCAR8 cells): 0.0911 µM; Inhibition of Na^+/K^+-ATPase activity [4]: inhibited Na^+/K^+-ATPase activity in a concentration-dependent manner; 2D colony formation (OVCAR3 cells [5]): neither OVCAR3 nor OVSAHO cells formed colonies; 2D colony formation (OVSAHO cells [6]): neither OVCAR3 nor OVSAHO cells formed colonies; Soft agar colony formation (anchorage-independent growth) (OVCAR3 cells [7]): formed significantly less soft agar colonies than a DMSO control; Soft agar colony formation (anchorage-independent growth) (OVSAHO cells [8]): no difference was detected; In vivo potency in hollow fiber assay [12]: significant potency in vivo; In vivo potency in hollow fiber assay [13]: significant potency in vivo; Cytotoxicity (HT-29 colon cancer cells): potent cytotoxicity; Cytotoxicity (KB nasopharyngeal cells): potent cytotoxicity; Toxicity compared with digoxin [14]: not as toxic as digoxin; Toxicity compared with digoxin [15]: not as toxic as digoxin |
| C[C@H]1O[C@@H](O[C@H]2[C@@H](O)C[C@H](O[C@H]3[C@@H](O)C[C@H](O[C@H]4CC[C@@]5(C)[C@H](CC[C@@H]6[C@@H]5CC[C@]5(C)[C@@H](C7=CC(=O)OC7)CC[C@]65O)C4)O[C@@H]3C)O[C@@H]2C)C[C@H](O)[C@@H]1O [digitoxin, reference compound] | > 50 | > 50 | accumulation of cells in the G2/M phase | induced activation of ERK | disappearance of p53 | decrease in Bcl-xL after treatment was not statistically significant | significantly higher levels of cleaved PARP | significant increase in cleaved caspase 3 | expressed less Mcl-1 than control cells | expressed more p21 protein than the control | induced activation of ERK | significant increase in p21 expression | higher than the levels in control cells | decreased expression of p53 | Interaction with hERG channels and hERG trafficking (hERG channels): reported to interact with hERG channels and hERG trafficking |
